# Measurements gathered from unrelated publications.
# Protocols differ between the studies behind these lines.
# Target: Tyrosine-protein kinase ABL2 (ABL2, Homo sapiens, UniProt P42684)
Compound,effect on,method,tested at,remaining binding
C[C@@H]1CCN(c2nccc(-c3cnn4ncccc34)n2)C1,binding,,1 µM,76%
CC(C)(O)c1cncc(-c2nc3ccc(F)cc3n2C2CC2)c1,cell-free assay,competition with immobilised ligand,1 µM,100%
Cc1cnn2ncc(-c3ccnc(N(C)C)n3)c2c1,binding,,1 µM,100%
CS(=O)(=O)CCNCc1ccc(-c2ccc3ncnc(Nc4ccc(OCc5cccc(F)c5)c(Cl)c4)c3c2)o1,cell-free assay,competition with immobilised ligand,10 µM,100%
N[C@@H]1CCN(c2nccc(-c3cnn4ncccc34)n2)C1,binding,,1 µM,96%
O=C(Nc1c[nH]nc1C(=O)NC1CCNCC1)c1cc(F)cc(F)c1,binding,competition with immobilised ligand,1 µM,100%
CCN(CC)Cc1cc(Nc2ccnc3cc(Cl)ccc23)ccc1O,cell-free assay,competition with immobilised ligand,10 µM,100%
O=C(c1ccc(Nc2nccc(-c3cc4ccccc4s3)n2)cc1)N1CCC(N2CCCC2)CC1,binding,competition with immobilised ligand,1 µM,77%
Nc1ncc2c(n1)-c1c([nH]c3ccc(C#CC4CC4)cc13)CCCC2,binding,competition with immobilised ligand,1 µM,86%
CN(C)c1nccc(-c2cnc3ncccn23)n1,binding,,1 µM,99%
FC(F)(F)Oc1cccc(-c2cnc3ccc(-c4ccncc4)nn23)c1,cell-free assay,competition with immobilised ligand,5 µM,76%
CNCc1ccccc1-c1csc([C@@H](C)Nc2nc(C)nc3cc(OC)c(OC)cc23)c1,cell-free assay,competition with immobilised ligand,1 µM,100%
COc1cc2ncnc(Nc3ccc(F)c(Cl)c3)c2cc1OCCCN1CCOCC1,cell-free assay,competition with immobilised ligand,10 µM,83%
CSc1cccnc1N1CCN(Cc2nc3ccccc3[nH]2)CC1,cell-free assay,competition with immobilised ligand,1 µM,98%
COC(=O)Nc1nc2cc(C(=O)c3ccccc3)ccc2[nH]1,cell-free assay,competition with immobilised ligand,0.1 µM,100%
O=C(Nc1cccnn1)N1CC(C/C=C/c2cncc(Oc3ccc(C(F)(F)F)cn3)n2)C1,cell-free assay,competition with immobilised ligand,1 µM,100%
Cc1cnc(Nc2ccc(C(=O)N3CCC(N4CCCC4)CC3)cc2)nc1-c1cc2ccccc2s1,binding,competition with immobilised ligand,1 µM,43%
Cc1nc(Cc2cccc(C(F)(F)F)c2)sc1-c1ccc(C(N)=O)nc1,cell-free assay,competition with immobilised ligand,1 µM,100%
Cc1c(-c2ccccc2)oc2c(C(=O)OCCN3CCCCC3)cccc2c1=O,cell-free assay,competition with immobilised ligand,10 µM,94%
COc1cccc(CNC(=O)c2nc3scc(COCc4ccc(C(=O)O)cc4)c3c(=O)[nH]2)c1,cell-free assay,competition with immobilised ligand,1 µM,82.2%
CNC(=O)[C@@H]1CC[C@@H](n2c(-c3ccc4cnccc4c3)nc3ccc(C(=O)NCc4cccc(C(N)=O)c4)cc32)C1,binding,competition with immobilised ligand,1 µM,98%
